Measurements taken from ChEMBL document CHEMBL4387738 (Bioorg Med Chem Lett, 2019).
The source made the active and inactive calls. The calls are words filed in the database; no cut-off is given here.

What was measured:
[1] = molecular target: Endoplasmic reticulum chaperone BiP (Homo sapiens) (UniProt P11021); experiment: Inhibition of GRP78 (26 to 636 residues) (unknown origin) expressed in Escherichia coli BL21 DE3 cells pre-incubated for 10 mins before FITC-NRLLLTG fluorescent peptide addition in presence of 20 uM ADP followed by further incubation for 2 hrs by fluorescence polarization assay
In short: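 Fluorescence polarization competition assay in 384-well format. Full-length GRP78 (0.75 μM) was held in the ADP-bound closed state with FITC-NRLLLTG (100 nM), and loss of polarization was read. DMSO was the negative control and heat-denatured GRP78 the positive control. IC50 was taken from a 10-point dose response.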

HCT-116 [2] = experiment: Induction of apoptosis in human HCT116 cells assessed as increase in apoptotic cells at 25 uM incubated for 24 hrs by Annexin-V-FITC/propidium iodide staining based flow cytometric method relative to taxol; assay type: functional, cell-based
In short: (§1)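 HCT116 cells exposed to 5, 10 or 25 μM for 24 h, then stained with annexin V and propidium iodide and analysed by flow cytometry. DMSO was the negative control and Taxol the apoptosis control. Total apoptosis counted all annexin V-positive cells, early apoptosis was annexin V-positive/PI-negative, and late apoptosis was annexin V/PI double-positive.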

HCT-116 [3] = experiment: Induction of autophagy in human HCT116 cells assessed as reduction in LC3-1 level at 2 to 10 uM after 16 hrs by Western blot analysis
HCT-116 [4] = experiment: Induction of apoptosis in human HCT116 cells assessed as increase in early apoptotic cells at 5 to 25 uM incubated for 24 hrs by Annexin-V-FITC/propidium iodide staining based flow cytometric method relative to taxol; assay type: functional, cell-based; in short: as §1
HCT-116 [5] = experiment: Induction of apoptosis in human HCT116 cells assessed as late apoptotic cells at 5 to 25 uM incubated for 24 hrs by Annexin-V-FITC/propidium iodide staining based flow cytometric method relative to taxol; assay type: functional, cell-based; in short: as §1
HCT-116 [6] = experiment: Induction of apoptosis in human HCT116 cells 25 uM incubated for 16 to 48 hrs by Annexin-V-FITC/propidium iodide staining based flow cytometric method; assay type: functional, cell-based; conditions: TDE = time-dependent effect
In short: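 Time course in HCT116 cells. After treatment, cells were stained with annexin V and propidium iodide and analysed by flow cytometry. Early apoptosis was scored as annexin V+/PI−, late apoptosis as annexin V+/PI+. DMSO served as the negative control and Taxol as the apoptosis control.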

HCT-116 [7] = experiment: Induction of autophagy in human HCT116 cells assessed as reduction in p62 level at 2 to 10 uM after 16 hrs by Western blot analysis
HCT-116 [8] = experiment: Induction of autophagy in human HCT116 cells assessed as increase in LC3-2 level at 2 to 10 uM after 16 hrs by Western blot analysis
[9] = Inhibition of bacterial DnaK pre-incubated for 10 mins before FITC-NRLLLTG fluorescent peptide addition in presence of 20 uM ADP followed by further incubation for 2 hrs by fluorescence polarization assay; parameters: species or system Bacteria
In short: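 Repeat of the GRP78 fluorescence-polarization substrate-binding assay with the bacterial HSP70 DnaK in place of GRP78. The FITC-NRLLLTG peptide binds the substrate-binding domain in the ADP-bound closed state, raising polarization; inhibitors keep polarization low. Compound was tested in dose response and the IC50 derived. DnaK construct and concentration are not given.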

HCT-116 [10] = experiment: Induction of apoptosis in human HCT116 cells at 5 to 25 uM incubated for 24 hrs by Annexin-V-FITC/propidium iodide staining based flow cytometric method; assay type: functional, cell-based; in short: as §1
HCT-116 [11] = experiment: Induction of apoptosis in human HCT116 cells assessed as apoptotic cells at 10 uM incubated for 24 hrs by Annexin-V-FITC/propidium iodide staining based flow cytometric method relative to taxol; assay type: functional, cell-based; in short: as §1

Sequence of Endoplasmic reticulum chaperone BiP (Homo sapiens) (P11021 whole entry, the tested form may be a part): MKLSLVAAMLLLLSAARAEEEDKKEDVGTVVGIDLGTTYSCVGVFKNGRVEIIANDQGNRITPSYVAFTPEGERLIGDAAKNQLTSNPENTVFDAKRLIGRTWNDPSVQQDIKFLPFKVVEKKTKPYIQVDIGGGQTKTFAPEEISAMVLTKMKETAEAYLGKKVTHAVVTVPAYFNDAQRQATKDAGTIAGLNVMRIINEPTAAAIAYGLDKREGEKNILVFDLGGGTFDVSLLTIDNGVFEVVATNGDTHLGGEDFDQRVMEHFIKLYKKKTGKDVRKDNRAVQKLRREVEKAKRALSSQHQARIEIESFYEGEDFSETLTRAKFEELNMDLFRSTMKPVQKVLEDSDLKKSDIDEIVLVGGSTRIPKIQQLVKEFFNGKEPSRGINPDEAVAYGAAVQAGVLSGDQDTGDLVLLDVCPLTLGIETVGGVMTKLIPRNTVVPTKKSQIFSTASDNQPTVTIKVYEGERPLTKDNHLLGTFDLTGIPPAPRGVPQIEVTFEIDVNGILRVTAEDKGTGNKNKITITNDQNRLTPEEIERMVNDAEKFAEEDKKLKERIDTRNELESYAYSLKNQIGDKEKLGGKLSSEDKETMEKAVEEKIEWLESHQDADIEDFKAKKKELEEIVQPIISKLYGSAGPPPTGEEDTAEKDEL

In the case of `Oc1c(Cl)cc(Cl)cc1Sc1cc(Cl)cc(Cl)c1O`, the inhibition [1] is reported as “Active”.

For `Oc1c(Cl)cc(Cl)c(Cl)c1Cc1c(O)c(Cl)cc(Cl)c1Cl` [HEXACHLOROPHENE], the Activity (HCT-116 [2]) was “Active”, the Activity (HCT-116 [3]) was “Active” and the Activity (HCT-116 [4]) was “Active”. The Activity (HCT-116 [5]) was “Active”, the Activity (HCT-116 [6]) was “Tde” and the Activity (HCT-116 [7]) was “Active”. The Activity (HCT-116 [8]) was “Active”, the IC50 [9] was 51.6 µM and the Activity (HCT-116 [10]) was “Dose-dependent effect”. For the same compound, the inhibition [1] was “Dose-dependent effect” and the Activity (HCT-116 [11]) was “Active”.

For `CC(=O)O[C@H]1C(=O)[C@@]2(C)[C@H]([C@H](OC(=O)c3ccccc3)[C@]3(O)C[C@H](OC(=O)[C@H](O)[C@@H](NC(=O)c4ccccc4)c4ccccc4)C(C)=C1C3(C)C)[C@]1(OC(C)=O)CO[C@@H]1C[C@@H]2O`, the Activity (HCT-116 [5]) was “Active”.

In the case of `Oc1c(Cl)cc(Cl)cc1Cc1cc(Cl)cc(Cl)c1O`, the inhibition [1] is reported as “Active”.

For `Oc1c(Cl)cc(Cl)c(Cl)c1Sc1c(O)c(Cl)cc(Cl)c1Cl`, the inhibition [1] was “Active”.
